Converted amounts (≈) assume the structure as drawn. Square brackets hold non-standard residues; d marks the D form. Peptide text beside a SMILES is read from it. Gly(N-2-aminoethyl) = NCCNCC(=O)O; Nspe = C[C@H](NCC(=O)O)c1ccccc1; Nphe = O=C(O)CNCc1ccccc1; Nlys = NCCCCNCC(=O)O
Tests used:
[1] = Selectivity index, ratio of ED50 for human HaCaT cells to MIC for Staphylococcus aureus 3R7089 strain Oxford/ATCC 9144; assay type: toxicity; settings: read-out: Selectivity Index
[2] = Cytotoxicity against human HaCaT cells assessed as reduction in cell viability pretreated for 1 hr followed by DMEM addition measured after 24 hrs by alamar blue assay; assay type: cell-based; settings: read-out: ED50
Summary of the method: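 HaCaT keratinocytes are grown in DMEM high glucose with 10% FBS and 1% P/S and seeded at 2x10^4 cells/well 24 h before treatment. Compound dilution series run 2–100 µM (5 mM DMSO stocks) in 50 µL for 1 h, then medium is added for 24 h at 37 °C, 5% CO2. alamarBlue is read after 1 h (Ex 540/Em 620). Triplicate, ≥2 occasions; ED50 from dose-response; amphotericin B positive control.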

Pseudomonas aeruginosa = test: Antibacterial activity against Pseudomonas aeruginosa PAO1 ATCC 15692 incubated for 16 hrs under shaking condition; assay type: functional; settings: PAO1 ATCC 15692, 16 h
Summary of the method: (§1)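 Broth microdilution (Andrews method) in Iso-sensitest broth. Overnight cultures are adjusted to A650 0.07 (0.5 McFarland) and diluted ten-fold. Compounds come from 5 mM DMSO stocks, 2-fold serially diluted, final 2–100 μM in a 1:1 inoculum:compound mix. Incubation is 37 °C for 16 h with shaking. MIC is the lowest concentration giving complete growth inhibition, read by absorbance; triplicate.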

[3] = Selectivity index, ratio of ED50 for human HaCaT cells to MIC for Staphylococcus epidermidis clinical isolate; assay type: toxicity; settings: read-out: Selectivity Index
[4] = Selectivity index, ratio of ED50 for human HepG2 cells to MIC for Staphylococcus aureus 3R7089 strain Oxford/ATCC 9144; assay type: toxicity; settings: read-out: Selectivity Index
[5] = Cytotoxicity against human HepG2 cells assessed as reduction in cell viability pretreated for 1 hr followed by DMEM addition measured after 24 hrs by alamar blue assay; assay type: cell-based; settings: read-out: ED50
Summary of the method: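 HepG2 cells are kept in DMEM high glucose with 10% heat-inactivated FBS and 1% P/S at 37 °C, 5% CO2, and seeded at 2x10^4 cells/well one day ahead. They are exposed to compounds (100 to 3 µM, from 5 mM DMSO stocks) in 50 µL for 1 h. Medium is then added and cells incubated 24 h. alamarBlue is read after 2 h (Ex 560/Em 600). Triplicate on ≥2 occasions; ED50 from dose-response; DMSO negative control.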

[6] = test system: Staphylococcus epidermidis; test: Antibacterial activity against Staphylococcus epidermidis clinical isolate incubated for 16 hrs under shaking condition; assay type: functional; summary of the method: as §1
[7] = Selectivity index, ratio of ED50 for human HaCaT cells to MIC for Escherichia coli K-12 W3110 ATCC 27325; assay type: toxicity; settings: read-out: Selectivity Index
Escherichia coli = test: Antibacterial activity against Escherichia coli K-12 W3110 ATCC 27325 incubated for 16 hrs under shaking condition; assay type: functional; settings: K-12 substr. W3110 ATCC 27325, 16 h; summary of the method: as §1
[8] = Selectivity index, ratio of ED50 for human HaCaT cells to MIC for Pseudomonas aeruginosa PAO1 ATCC 15692; assay type: toxicity; settings: read-out: Selectivity Index
[9] = Selectivity index, ratio of ED50 for human HepG2 cells to MIC for Staphylococcus epidermidis clinical isolate; assay type: toxicity; settings: read-out: Selectivity Index
[10] = Selectivity index, ratio of ED50 for human HepG2 cells to MIC for Escherichia coli K-12 W3110 ATCC 27325; assay type: toxicity; settings: read-out: Selectivity Index
[11] = Selectivity index, ratio of ED50 for human HepG2 cells to MIC for Pseudomonas aeruginosa PAO1 ATCC 15692; assay type: toxicity; settings: read-out: Selectivity Index
Staphylococcus aureus = test: Antibacterial activity against Staphylococcus aureus 3R7089 strain Oxford/ATCC 9144 incubated for 16 hrs under shaking condition; assay type: functional; settings: 3R7089 strain Oxford/ATCC 9144, 16 h; summary of the method: as §1

Row | MIC [6] [µM] | Compound | selectivity ratio [1] | CC50 at 24 h [2] [µM] | MIC (Pseudomonas aeruginosa) [µM] | selectivity ratio [3] | selectivity ratio [4] | CC50 at 24 h [5] [µM] | selectivity ratio [7] | MIC (Escherichia coli) [µM] | selectivity ratio [8] | selectivity ratio [9] | selectivity ratio [10] | selectivity ratio [11] | MIC (Staphylococcus aureus) [µM]
1 |  | C[C@@H](c1ccccc1)N(CC(N)=O)C(=O)CN(C(=O)CN(CCCCN)C(=O)CN(C(=O)CN(C(=O)CNCCCCN)[C@@H](C)c1ccccc1)[C@@H](C)c1ccccc1)[C@@H](C)c1ccccc1 (H-[Nlys][Nspe][Nspe][Nlys][Nspe][Nspe]-NH2) | 1 | > 100 | > 100 | 4 | 1 | > 100 | 1 | > 100 | 1 | 4 | 1 | 1 | > 100
2 | 2 (≈ 3.64 µg/mL) | CCCCCN(CC(=O)N(CC(=O)N(CC(=O)N(CCCCN)CC(=O)N(CC(=O)N(CC(N)=O)[C@@H](C)c1ccccc1)[C@@H](C)c1ccccc1)C(C)c1ccccc1)[C@@H](C)c1ccccc1)C(=O)CN(C(=O)CN(C(=O)CN(CCCCN)C(=O)CN(C(=O)CN(C(=O)CNCCCCN)[C@@H](C)c1ccccc1)C(C)c1ccccc1)[C@@H](C)c1ccccc1)C(C)c1ccccc1 (single isomer, unassigned) | 3 | 20 | > 100 | 10 | 4 | 22 |  | > 100 |  | 11 |  |  | 6 (≈ 10.9 µg/mL)
3 |  | CCCCCNCC(=O)N(CC(=O)N(CC(=O)N(CCCCN)CC(=O)N(CC(=O)N(CC(=O)N(CCCCN)CC(=O)N(CC(=O)N(CC(=O)N(CCCCN)CC(=O)N(CC(=O)N(CC(N)=O)[C@@H](C)c1ccccc1)[C@@H](C)c1ccccc1)C(C)c1ccccc1)[C@@H](C)c1ccccc1)[C@@H](C)c1ccccc1)[C@@H](C)c1ccccc1)C(C)c1ccccc1)[C@@H](C)c1ccccc1 (single isomer, unassigned) | 6 | 12 |  | 6 | 8 | 15 |  | 50 (≈ 90.9 µg/mL) |  | 8 |  |  | 2 (≈ 3.64 µg/mL)
4 | 1 (≈ 1.82 µg/mL) | CCCCCNCC(=O)N(CC(=O)N(CC(=O)N(CCCCC)CC(=O)N(CC(=O)N(CC(=O)N(CCCCN)CC(=O)N(CC(=O)N(CC(=O)N(CCCCN)CC(=O)N(CC(=O)N(CC(N)=O)[C@@H](C)c1ccccc1)[C@@H](C)c1ccccc1)C(C)c1ccccc1)[C@@H](C)c1ccccc1)C(C)c1ccccc1)[C@@H](C)c1ccccc1)C(C)c1ccccc1)[C@@H](C)c1ccccc1 (single isomer, unassigned) | 10 | 20 | > 100 | 20 | 9 | 18 |  | > 100 |  | 18 |  |  | 2 (≈ 3.63 µg/mL)

Row | Compound | MIC [6] [µM] | selectivity ratio [1] | CC50 at 24 h [2] [µM] | MIC (Pseudomonas aeruginosa) [µM] | selectivity ratio [3] | selectivity ratio [4] | CC50 at 24 h [5] [µM] | selectivity ratio [7] | MIC (Escherichia coli) [µM] | selectivity ratio [8] | selectivity ratio [9] | selectivity ratio [10] | selectivity ratio [11] | MIC (Staphylococcus aureus) [µM]
5 | NCCNCC(=O)N(CC(=O)N(CC(=O)N(CCN)CC(=O)N(CC(=O)N(CC(=O)N(CCN)CC(=O)N(CC(=O)N(CC(N)=O)Cc1ccccc1)Cc1ccccc1)Cc1ccccc1)Cc1ccccc1)Cc1ccccc1)Cc1ccccc1 (H-[Gly(N-2-aminoethyl)][Nphe][Nphe][Gly(N-2-aminoethyl)][Nphe][Nphe][Gly(N-2-aminoethyl)][Nphe][Nphe]-NH2) | > 100 | 8 | > 100 | > 100 | 1 | 8 | > 100 | 1 | > 100 | 1 | 1 | 1 | 1 | 
